Experimental data reported in paper PMC7805566 (Medicinal Chemistry Research, 2021).
In brackets after ≈: the same amount, converted by molar mass.

Legend:
[1] = tested on: M. tuberculosis H37Rv; assay: MIC against Mtb H37Rv, microplate alamar blue assay; type: cell-based, Mycobacterium tuberculosis; conditions: for MIC: Mycobacterium tuberculosis, H37RV
[2] = Microsomal stability, mouse liver microsomes; type: in vitro ADME
In short: (§1)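 The test compound, taken from a 10 mM DMSO stock and diluted to 100 μM in DMSO, was added to mouse or human liver microsomes and preincubated at 37 °C for 5 min. The reaction was started with buffer/NADPH working solution (5 mM); samples without NADPH were the negative controls. Aliquots at 0 and 30 min were quenched with internal standard, centrifuged at 4 °C, and measured by LC-MS/MS.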

[3] = Microsomal stability, human liver microsomes; type: in vitro ADME
In short: as §1

[4] = tested on: Vero cells
[5] = Metabolic stability in liver microsomes; type: in vitro ADME; conditions: mouse and human liver microsomes, without NADPH
In short: as §1

[6] = In vivo pharmacokinetic profiles in male ICR mice; conditions: for AUC(0-t) / Cmax / Tmax / Vd / clearance / half-life / bioavailability: male, ICR, mouse, plasma; for bioavailability: oral
In short: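 SPF male ICR mice (22–23 g), three per route. Oral 10 mg/kg (1.0 mg/mL in 0.5% carboxymethyl cellulose/0.5% Tween 80); i.v. 2 mg/kg (0.4 mg/mL in 20% HP-β-CD with 4 mol/L HCl). Plasma extracted 20:1 with acetonitrile containing internal standard; LC-MS/MS, C18, isocratic acetonitrile/water 80:20 with 0.1% formic acid. Non-compartmental parameters; F = (AUCp.o.×dosei.v.)/(AUCi.v.×dosep.o.).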

[7] = liver microsomes, previous reports ref 30; cited from earlier work
[8] = Mouse (% remaining at 30 min) With NADPH, with NADPH
[9] = Mouse (% remaining at 30 min) Without NADPH, without NADPH
[10] = Human (% remaining at 30 min) With NADPH, with NADPH
[11] = Human (% remaining at 30 min) Without NADPH, without NADPH

Compound	MIC [1]	remaining at 0.5 h, 1 µM [2, 8]	remaining at 0.5 h, 1 µM [2, 9]	remaining at 0.5 h, 1 µM [3, 10]	remaining at 0.5 h, 1 µM [3, 11]	metabolism in the absence of NADPH (in words) [5]	AUC(0-t) ([6]; iv, 2 mg/kg)	Cmax ([6]; iv, 2 mg/kg)	Tmax ([6]; iv, 2 mg/kg)	Vd ([6]; iv, 2 mg/kg)	clearance ([6]; iv, 2 mg/kg)	half-life ([6]; iv, 2 mg/kg)	bioavailability ([6]; 10 mg/kg)	AUC(0-t) ([6]; po, 10 mg/kg)	Cmax ([6]; po, 10 mg/kg)	Tmax ([6]; po, 10 mg/kg)	half-life ([6]; po, 10 mg/kg)	also measured
N#Cc1cc(C(F)(F)F)cc2c(=O)nc(N3CCN(CC4CCCCC4)CC3)sc12 [Compound 1d, 2-(4-(cyclohexylmethyl)piperazin-1-yl)-4-oxo-6-(trifluoromethyl)-4H-benzo[e][1,3]thiazine-8-carbonitrile]	0.13 µM (≈ 0.0567 µg/mL)	38.6%	96.4%	26.3%	102%	neither macozinone nor 1d were metabolized	445 ng·h/mL	1340 ng/mL	1.98 min	11.3 L/kg	71.2 mL/min/kg	110 min	7.8%	174 ng·h/mL	110 ng/mL	15 min	104 min	cytotoxicity (in words) [4]: no cytotoxicity; increase in the volume of distribution (V) relative to macozinone ([6]; i.v. dosing, mice): 2.0 fold; decrease of oral bioavailability relative to macozinone ([6]; mice): twofold; maximum plasma concentration ([6]; oral dosing, male ICR mice): 240 nM
N#Cc1cc(C(F)(F)F)cc2c(=O)nc(N3CCN(CC4COC4)CC3)sc12 [Compound 1f, 2-(4-(oxetan-3-ylmethyl)piperazin-1-yl)-4-oxo-6-(trifluoromethyl)-4H-benzo[e][1,3]thiazine-8-carbonitrile]	–	–	–	–	–	–	–	–	–	–	–	–	–	–	–	–	–	antimycobacterial activity (in words) ([1]; Mtb H37Rv): inactive
O=c1nc(N2CCN(CC3CCCCC3)CC2)sc2c([N+](=O)[O-])cc(C(F)(F)F)cc12 [Macozinone, reference compound]	–	50.7%	102%	46.8%	101%	neither macozinone nor 1d were metabolized	423 ng·h/mL	1230 ng/mL	1.98 min	5.64 L/kg	75.8 mL/min/kg	51.6 min	16.7%	354 ng·h/mL	251 ng/mL	15 min	101 min	half-life (metabolic stability) [7]: 34 to 43 min
N#Cc1cc(C(F)(F)F)cc2c(=O)nc(N3CCN(CC4CCCC4)CC3)sc12 [Compound 1c, 2-(4-(cyclopentylmethyl)piperazin-1-yl)-4-oxo-6-(trifluoromethyl)-4H-benzo[e][1,3]thiazine-8-carbonitrile]	0.2 µM (≈ 0.0845 µg/mL)	–	–	–	–	–	–	–	–	–	–	–	–	–	–	–	–	–
N#Cc1cc(C(F)(F)F)cc2c(=O)nc(N3CCN(CC4CCOC4)CC3)sc12 (centres unmarked) [Compound 1e, 4-Oxo-2-(4-((tetrahydrofuran-3-yl)methyl)piperazin-1-yl)-6-(trifluoromethyl)-4H-benzo[e][1,3]thiazine-8-carbonitrile]	–	–	–	–	–	–	–	–	–	–	–	–	–	–	–	–	–	loss of potency relative to cyclopentyl methyl 1c ([1]; Mtb H37Rv MIC): 10 fold
